Results: ChEMBL document CHEMBL1221342, “Synthesis and in vitro antitumor activity of new 4,5-dihydropyrazole derivatives” (Bioorg Med Chem, 2010)

Experiments:
[1] = test system: SF-268; assay: Growth inhibition of human SF268 cells after 48 hrs by SRB assay; type: functional; conditions: SF-268, 48 h; for TGI: read-out: pTGI (converted)
Outline: (§1)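 NCI 60-cell-line screen. Cells grown in RPMI1640 with 5% fetal calf serum and 2 mM L-glutamine, with inoculum density set by cell line. Preincubated 24 h, then given compound in DMSO at 10^-4 to 10^-8 M (five 10-fold steps) for 48 h continuous exposure. Growth measured by SRB protein assay. GI50, TGI and LC50 reported as –log molar.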

[2] = test system: DU-145; assay: Growth inhibition of human DU145 cells after 48 hrs by SRB assay; type: functional; conditions: DU-145, 48 h; for TGI: read-out: pTGI (converted); outline: as §1
[3] = test system: CAKI-1; assay: Growth inhibition of human Caki1 cells after 48 hrs by SRB assay; type: functional; conditions: CAKI-1, 48 h; for TGI: read-out: pTGI (converted); outline: as §1
[4] = test system: HCT-15; assay: Growth inhibition of human HCT15 cells after 48 hrs by SRB assay; type: functional; conditions: HCT-15, 48 h; outline: as §1
[5] = test system: RXF 393; assay: Growth inhibition of human RXF393 cells after 48 hrs by SRB assay; type: functional; conditions: RXF 393, 48 h; for TGI: read-out: pTGI (converted); outline: as §1
[6] = test system: U-251; assay: Growth inhibition of human U251 cells after 48 hrs by SRB assay; type: functional; conditions: U-251, 48 h; for TGI: read-out: pTGI (converted); outline: as §1
[7] = test system: 786-0; assay: Growth inhibition of human 786-0 cells after 48 hrs by SRB assay; type: functional; conditions: 786-0, 48 h; for TGI: read-out: pTGI (converted); outline: as §1
[8] = test system: UACC-62; assay: Growth inhibition of human UACC62 cells after 48 hrs by SRB assay; type: functional; conditions: UACC-62, 48 h; for TGI: read-out: pTGI (converted); outline: as §1
[9] = test system: SK-OV-3; assay: Growth inhibition of human SKOV3 cells after 48 hrs by SRB assay; type: functional; conditions: SK-OV-3, 48 h; for TGI: read-out: pTGI (converted); outline: as §1
[10] = test system: NCI-H460; assay: Growth inhibition of human NCI-H460 cells after 48 hrs by SRB assay; type: functional; conditions: NCI-H460, 48 h; for TGI: read-out: pTGI (converted); outline: as §1
[11] = test system: OVCAR-8; assay: Growth inhibition of human OVCAR8 cells after 48 hrs by SRB assay; type: functional; conditions: OVCAR-8, 48 h; for TGI: read-out: pTGI (converted); outline: as §1
[12] = test system: SW-620; assay: Growth inhibition of human SW620 cells after 48 hrs by SRB assay; type: functional; conditions: SW-620, 48 h; for TGI: read-out: pTGI (converted); outline: as §1
[13] = test system: CCRF-CEM; assay: Growth inhibition of human CCRF-CEM cells after 48 hrs by SRB assay; type: functional; conditions: for TGI: read-out: pTGI (converted); outline: as §1
[14] = test system: NCI-H322M; assay: Growth inhibition of human NCI-H322M cells after 48 hrs by SRB assay; type: functional; conditions: for TGI: read-out: pTGI (converted); outline: as §1
[15] = test system: A498; assay: Growth inhibition of human A498 cells after 48 hrs by SRB assay; type: functional; conditions: A498, 48 h; for TGI: read-out: pTGI (converted); outline: as §1
[16] = test system: TK-10; assay: Growth inhibition of human TK10 cells after 48 hrs by SRB assay; type: functional; conditions: TK-10, 48 h; for TGI: read-out: pTGI (converted); outline: as §1
[17] = test system: K562; assay: Growth inhibition of human K562 cells after 48 hrs by SRB assay; type: functional; conditions: K562, 48 h; for TGI: read-out: pTGI (converted); outline: as §1
[18] = test system: HCC 2998; assay: Growth inhibition of human HCC2998 cells after 48 hrs by SRB assay; type: functional; conditions: HCC 2998, 48 h; for TGI: read-out: pTGI (converted); outline: as §1
[19] = test system: SF-539; assay: Growth inhibition of human SF539 cells after 48 hrs by SRB assay; type: functional; conditions: SF-539, 48 h; for TGI: read-out: pTGI (converted); outline: as §1
[20] = test system: MOLT-4; assay: Growth inhibition of human MOLT4 cells after 48 hrs by SRB assay; type: functional; conditions: MOLT-4, 48 h; for TGI: read-out: pTGI (converted); outline: as §1
[21] = test system: M14; assay: Growth inhibition of human M14 cells after 48 hrs by SRB assay; type: functional; conditions: M14, 48 h; for TGI: read-out: pTGI (converted); outline: as §1
[22] = test system: T47D; assay: Growth inhibition of human T47D cells after 48 hrs by SRB assay; type: functional; conditions: for TGI: read-out: pTGI (converted); outline: as §1
[23] = test system: OVCAR-4; assay: Growth inhibition of human OVCAR4 cells after 48 hrs by SRB assay; type: functional; conditions: OVCAR-4, 48 h; for TGI: read-out: pTGI (converted); outline: as §1
[24] = test system: KM12; assay: Growth inhibition of human KM12 cells after 48 hrs by SRB assay; type: functional; conditions: KM12, 48 h; for TGI: read-out: pTGI (converted); outline: as §1
[25] = test system: BT-549; assay: Growth inhibition of human BT549 cells after 48 hrs by SRB assay; type: functional; conditions: BT-549, 48 h; for TGI: read-out: pTGI (converted); outline: as §1
[26] = test system: HCT-116; assay: Growth inhibition of human HCT116 cells after 48 hrs by SRB assay; type: functional; conditions: HCT-116, 48 h; for TGI: read-out: pTGI (converted); outline: as §1
[27] = test system: MDA-MB-468; assay: Growth inhibition of human MDA-MB-468 cells after 48 hrs by SRB assay; type: functional; conditions: MDA-MB-468, 48 h; for TGI: read-out: pTGI (converted); outline: as §1
[28] = test system: OVCAR-3; assay: Growth inhibition of human OVCAR-3 cells after 48 hrs by SRB assay; type: functional; conditions: OVCAR-3, 48 h; for TGI: read-out: pTGI (converted); outline: as §1
[29] = test system: NCI-H522; assay: Growth inhibition of human NCI-H522 cells after 48 hrs by SRB assay; type: functional; conditions: NCI-H522, 48 h; for TGI: read-out: pTGI (converted); outline: as §1
[30] = test system: NCI-H460; assay: Cytotoxicity against human NCI-H460 cells after 72 hrs by SRB assay; type: functional, cell-based; conditions: NCI-H460, 72 h
Outline: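 NCI-H460 (ATCC) cells seeded in 96-well plates in growth medium. Scalar drug concentrations added 24 h after plating, then 72 h exposure. Surviving cells stained with sulforhodamine B, OD read at 570 nm. IC50 (50% growth inhibition) fitted from dose–response curves. Mean ± SE of at least three independent experiments.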

[31] = test system: SK-MEL-2; assay: Growth inhibition of human SK-MEL-2 cells after 48 hrs by SRB assay; type: functional; conditions: SK-MEL-2, 48 h; outline: as §1
[32] = test system: NCI/ADR-RES; assay: Growth inhibition of human NCI/ADR-RES cells after 48 hrs by SRB assay; type: functional; conditions: for TGI: read-out: pTGI (converted); outline: as §1
[33] = test system: SK-MEL-5; assay: Growth inhibition of human SK-MEL-5 cells after 48 hrs by SRB assay; type: functional; conditions: SK-MEL-5, 48 h; for TGI: read-out: pTGI (converted); outline: as §1
[34] = test system: HOP-62; assay: Growth inhibition of human HOP62 cells after 48 hrs by SRB assay; type: functional; conditions: HOP-62, 48 h; for TGI: read-out: pTGI (converted); outline: as §1
[35] = Growth inhibition of human […] cells after 48 hrs by SRB assay; type: functional; conditions: for TGI: read-out: pTGI (converted); outline: as §1
[36] = test system: PC-3; assay: Growth inhibition of human PC3 cells after 48 hrs by SRB assay; type: functional; conditions: PC-3, 48 h; for TGI: read-out: pTGI (converted); outline: as §1
[37] = test system: MDA-MB-435; assay: Growth inhibition of human MDA-MB-435 cells after 48 hrs by SRB assay; type: functional; conditions: MDA-MB-435, 48 h; for TGI: read-out: pTGI (converted); outline: as §1

CCN(CC)c1ccc(C2=NN(C(C)=O)C(c3cc(OC)c(OC)c(OC)c3)C2)cc1 (configuration not stated)
12.6 µM: TGI [6] | TGI [7] | TGI [8] | TGI [14] | TGI [24] | TGI [26] | TGI [36]
10 µM: TGI [28]
0.631 µM: GI50 [17] | TGI [19] | GI50 [23] | GI50 [25] | TGI [27] | TGI [29]
0.126 µM: GI50 [3]
3.16 µM: TGI [20] | TGI [21]
0.794 µM: GI50 [1] | GI50 [18]
> 100 µM: TGI [17]
0.398 µM: GI50 [2] | GI50 [4] | GI50 [5] | GI50 [6] | GI50 [9] | GI50 [10] | GI50 [11] | GI50 [16] | GI50 [21] | GI50 [28] | GI50 [29] | GI50 [33] | TGI [37]
0.158 µM: GI50 [35] | GI50 [37]
1 µM: TGI [13]
0.2 µM: GI50 [22] | GI50 [32]
7.94 µM: TGI [18]
5.01 µM: TGI [11] | TGI [25]
0.251 µM: GI50 [20] | GI50 [27]
0.316 µM: GI50 [8] | GI50 [12] | GI50 [13] | GI50 [15] | GI50 [19] | GI50 [24] | GI50 [26] | GI50 [36]
3.98 µM: TGI [33]
39.8 µM: TGI ([31]; read-out: pTGI (converted))
1.58 µM: GI50 [34]
15.8 µM: TGI [9] | TGI [12]
20 µM: TGI [1] | TGI [3] | TGI [16] | TGI [22]
2.51 µM: TGI [5] | TGI [15]
0.98 µM: IC50 [30]
0.501 µM: GI50 [7] | GI50 [14] | GI50 [31] | TGI [32] | TGI [35]
2 µM: TGI [2] | TGI [10]
25.1 µM: TGI [23] | TGI [34]

COc1ccc(C2CC(c3cc(OC)c(OC)c(OC)c3)=NN2)cc1 (configuration not stated)
25.1 µM: GI50 [11] | TGI [20] | TGI [33]
3.16 µM: GI50 [4] | GI50 [10] | GI50 [29] | GI50 [35] | GI50 [37]
5.01 µM: GI50 [12] | GI50 [20]
6.31 µM: GI50 [13] | GI50 [15] | GI50 [19] | GI50 [32] | GI50 [36]
7.94 µM: GI50 [3] | GI50 [8] | GI50 [25]
31.6 µM: GI50 [2] | GI50 [34]
12.6 µM: GI50 [9] | GI50 [21] | GI50 [23]
> 100 µM: TGI [1] | TGI [2] | TGI ([4]; read-out: pTGI (converted)) | TGI [5] | TGI [6] | TGI [7] | TGI [8] | TGI [9] | TGI [11] | TGI [12] | TGI [13] | TGI [14] | TGI [16] | TGI [17] | TGI [21] | TGI [22] | TGI [23] | TGI [24] | TGI [25] | TGI [26] | TGI [32] | TGI [34] | TGI [36]
79.4 µM: GI50 [14]
39.8 µM: GI50 [16] | TGI [18] | TGI [19]
36.3 µM: TGI [29]
2.51 µM: GI50 [17]
30.2 µM: TGI [10]
20 µM: GI50 [1] | GI50 [7] | TGI [35] | TGI [37]
10 µM: GI50 [5] | GI50 [18]
50.1 µM: TGI [15] | TGI [28]
63.1 µM: TGI [3] | TGI [27]
3.98 µM: GI50 [6] | GI50 [22] | GI50 [24] | GI50 [26] | GI50 [27] | GI50 [28] | GI50 [33]
